Screens deposited in PubChem BioAssay by several laboratories.
In the library only some 6.8% were active in any assay of this set; here they are far more common.
core dimer inh – blocks dimerization of HCV core protein; TR-FRET GST/Flag-core106 dimerization, 1536-well; AID 1899; 0.33% of 300,000 active; inhibition, % at 5 µM;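 active means inhibition above the mean of all tested compounds plus 3 SD, set per screening campaign, cut at about 45% in these data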
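Assay system: tagged HCV core106 pair (GST and Flag); medium: KF-containing HEPES buffer, pH 7.45, DTT, CHAPS, BSA; also added: Eu donor and XL665 acceptor anti-tag antibodies; dosing: 5 µM single dose; timing: compound-protein-antibody incubation 4 h at 22.5 °C; signal: TR-FRET 671 and 617 nm emission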
AI-2 QS modul – Vibrio harveyi AI-2 quorum sensing modulation. activity change, % at 7.5 µM. AID 2094. Vibrio harveyi JMH597 AI-2 luminescence/OD600 ratio, 9 h; active compounds read low; strain lacks LuxN and CqsS sensors; 0 = neutral-control median. 0.4% of 300,000 active; in the data active means activity change below about -75%, passing the limit was not always enough;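 further: luminescence divided by OD600 gain over 9 h not by final OD600 alone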
PHOSPHO1 inh – blocks human PHOSPHO1 phosphatase activity | recombinant PHOSPHO1, absorbance phosphatase assay | Q8TCT1 | inhibition, % at 13.3 µM | 1.1% of 290,000 active; in the data active means inhibition above about 60%
HSF1 inh – HSF1 inhibition; 0.77% of 300,000 active; NIH3T3-HGL HSE-luciferase, MG132-induced, luminescence 8 h; active compounds read low; activity change, negative = inhibition, % at 7.5 µM (by protocol);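 active means more than half of replicate wells show activity change below -50%, luminescence cut by over half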;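 further: luciferase reports HSF-1 transcriptional activity via heat shock element; 0% = median of DMSO wells and -100% = zero luminescence signal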
HSF1 activator – increases HSF-1 driven luciferase reporter signal. NIH3T3-HGL HSF-1 luciferase reporter, MG132, 8 h; 100% = twice DMSO control signal. activation, % at 9 µM. 1.7% of 300,000 active. AID 504408;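 active means mean replicate activation of at least 50% with a set share of replicates each reaching 50%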;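 further: 0% = median of the neutral control wells and 100% = twice that signal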
ALR H2O2 inh – human ALR oxidase inhibition via reduced H2O2. inhibition, % (concentration not given with the values). 3.8% of 290,000 active. purified ALR, DTT oxidation, H2O2 HRP-luminol luminescence. P55789;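 active means mean replicate inhibition above about 79%, with every replicate also reaching it, limit read from the data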
Target sequence (P55789 whole entry, looked up): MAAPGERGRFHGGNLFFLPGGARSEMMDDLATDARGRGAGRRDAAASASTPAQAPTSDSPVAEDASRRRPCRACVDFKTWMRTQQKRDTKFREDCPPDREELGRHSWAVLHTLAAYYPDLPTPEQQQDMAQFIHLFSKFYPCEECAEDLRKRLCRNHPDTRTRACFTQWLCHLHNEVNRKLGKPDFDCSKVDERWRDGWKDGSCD
* hit, by the source's call; . = no result given.

SMILES | core dimer inh | AI-2 QS modul | PHOSPHO1 inh | HSF1 inh | HSF1 activator | ALR H2O2 inh
COc1cccc(C(=O)C2CCCN(C(=O)c3cccc(C#CC(C)(C)O)c3)C2)c1 (configuration not stated) | 4 | 6 | 28 | -3 | 3 | 0
O=C(CCC(=O)N1CCCC(Nc2ccccc2)C1)c1ccc(F)cc1 (configuration not stated) | 5 | 14 | 20 | 1 | 5 | 99*
c1ccc2sc(N3CCOCC3)nc2c1 | -1 | 13 | -4 | 5 | 1 | -2
Oc1ccc(-n2cccc2/C=N/n2cnnc2)cc1 | 2 | 26 | 33 | -8 | -14 | 0
C/C(=N\NS(=O)(=O)c1ccc(Cl)c([N+](=O)[O-])c1)c1cc2ccccc2o1 | 3 | 23 | 21 | -30 | -46 | 8
O=C1NC(=O)/C(=C/c2ccc(O)cc2)S1 | -3 | 41 | 28 | 9 | 25 | 99*
Cc1cccc(-n2c(C)c(-c3ccccc3)[nH]c2=S)c1 | -6 | -8 | -122 | 10 | 24 | 82*
Cc1c(C(=S)Nc2ccccc2)cnn1-c1ccccc1 | 5 | -9 | 7 | 21 | 62* | 6
CCOc1ccc(C(=O)N2CCc3ccccc32)cc1 | 1 | 12 | 40 | 14 | 30 | -12
Cc1ccc(NC(=O)CN2C(=O)S/C(=C\c3cc(Cl)c(OCC(=O)O)c(Cl)c3)C2=O)cc1 | 21 | 21 | -32 | -1 | -3 | 48
COc1ccc(NC2CCCN(C(=O)c3ccccc3N3CCOCC3)C2)cc1OC (configuration not stated) | -14 | 13 | 26 | 6 | 17 | 98*
CCCN(CC(=O)Nc1ccccc1C)C(=O)c1cccc(-n2cnnn2)c1 | 4 | 9 | 48 | 1 | -2 | -2
O=C(CSc1nccc(=O)[nH]1)N1N=C2/C(=C/c3ccco3)CCCC2C1c1ccco1 (configuration not stated) | 22 | 11 | -43 | -2 | -14 | -13
CSc1ncnc2c1ccn2CC(=O)Nc1ccc(C)c(C)c1 | . | . | . | . | . | 1
O=Cc1ccc(O)c(O)c1 | -10 | 4 | 4 | 2 | -9 | 99*
CN(Cc1ccccc1)C(=O)CCC1CCN(C(=O)CC2=CCCCC2)CC1 | . | 3 | 31 | 44 | 71* | .
O=C(c1cccc(S(=O)(=O)N2CCc3ccccc3C2)c1)N1CCN(c2ccc(O)cc2)CC1 | 8 | 22 | -9 | -3 | -4 | 95*
CCCc1nc2sc3ccccc3c(=O)c2c(=O)n1CCOC | -1 | 14 | 20 | -4 | 1 | -25
O=C(CSCc1ccccc1Br)NC1CC1 | -2 | 5 | 16 | 8 | 6 | 98*
CCOCCc1nnc(NC(=O)CCC2CCCCC2)s1 | 11 | 1 | . | 7 | -1 | 2
N/C(=N\OC(=O)Cc1ccc([N+](=O)[O-])cc1)c1ccc([N+](=O)[O-])cc1 | -2 | 7 | 35 | 4 | 4 | 97*
CCC(CC)C1C(C#N)=C(N)SC(N)=C1C#N | 4 | 3 | -6 | 5 | 20 | .
Cc1cccc(CS(=O)(=O)c2ncc(Cl)c(C(=O)NCc3ccc4c(c3)OCO4)n2)c1 | 1 | 12 | -1 | 268 | 317* | 4
Cc1ccc(NC(=O)Cn2c(CCC(=O)O)ccc2-c2cccs2)cc1 | 3 | -3 | -11 | 39 | 62* | 18
Cc1cc(C)c(S(=O)(=O)Nc2nccs2)c(C)c1 | 0 | 12 | 36 | -7 | -12 | -4
CCOc1ccc(C(=O)N/N=C/c2c(C)[nH]c(=O)[nH]c2=O)cc1 | -1 | 5 | 27 | 0 | 1 | -16
O=S(=O)(c1cc(O)ccc1O)c1cccc2c(S(=O)(=O)c3cc(O)ccc3O)cccc12 | -37 | -60 | . | 0 | 9 | 93*
CC(C)(C)NC(=O)COC(=O)c1c2c(nc3ccccc13)CCC2 | 53* | 15 | 40 | -9 | 13 | -2
CC(C)Oc1ccc(N2CC(C(=O)NC3=NCCS3)CC2=O)cc1 (configuration not stated) | -4 | 14 | 64* | 2 | -7 | -3
Cc1ccc(S(=O)(=O)NC(=O)COc2ccc([N+](=O)[O-])cc2)cc1 | 1 | 21 | 19 | -4 | 3 | -5
